Active and inactive are the calls of the source. No cut-off for these calls is given here.
Assays:
[1] = test system: Influenza A virus (A/California/04/2009(H1N1)); assay: Inhibition of Influenza A (A/California/04/2009) (H1N1) clinical isolate N-terminal truncated PA endonuclease at 500 nM using 5'-FAM/3-TAMRA quencer labeled 17-mer ssDNA-oligo as substrate measured over 45 mins by FRET assay relative to control
[2] = target: T1, Arginase-1 (Homo sapiens) (UniProt P05089); assay: Inhibition of full length human arginase 1 expressed in Escherichia coli BL21(DE3) at 200 uM using unlabeled L-arginine/L-[guanidino-14C]arginine as substrate after 5 mins by liquid scintillation counting method relative to control
T1 sequence (whole entry): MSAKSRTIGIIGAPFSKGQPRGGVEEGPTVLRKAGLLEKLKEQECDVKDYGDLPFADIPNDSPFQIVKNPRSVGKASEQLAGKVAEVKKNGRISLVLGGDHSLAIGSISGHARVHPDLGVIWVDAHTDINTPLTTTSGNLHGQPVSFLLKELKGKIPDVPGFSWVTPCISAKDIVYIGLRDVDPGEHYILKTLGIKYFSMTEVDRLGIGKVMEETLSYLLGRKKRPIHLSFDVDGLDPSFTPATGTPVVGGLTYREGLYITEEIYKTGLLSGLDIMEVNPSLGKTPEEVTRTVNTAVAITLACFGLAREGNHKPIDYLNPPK
How it was run: (§1)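 Single-concentration cross-inhibition screen, final inhibitor 200 μM, percent inhibition relative to positive and negative controls; run per literature protocols (Arg1, MetAP1 Mn2+ isoform, NDM-1).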

[3] = test system: Bacteria; assay: Inhibition of bacterial NDM1 at 200 uM using chromacef as substrate preincubated for 10 mins followed by substrate addition; how it was run: as §1
[4] = test system: Influenza A virus (A/California/04/2009(H1N1)); assay: Inhibition of Influenza A (A/California/04/2009) (H1N1) clinical isolate N-terminal truncated PA endonuclease at 500 nM using 5'-FAM/3-TAMRA quencer labeled 17-mer ssDNA-oligo as substrate measured over 45 mins in presence of up to 25 mM metal ions by FRET assay relative to control
[5] = Inhibition of Influenza A (A/California/04/2009) (H1N1) clinical isolate N-terminal truncated PA endonuclease using 5'-FAM/3-TAMRA quencer labeled 17-mer ssDNA-oligo as substrate measured over 45 mins by FRET assay; set-up: species or system Influenza A virus (A/California/04/2009(H1N1))
How it was run: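 Cleavage of a 5'-FAM/3'-TAMRA 17-mer ssDNA substrate (200 nM) by influenza PA endonuclease (4 nM) in 20 mM Tris, 150 mM NaCl, 2 mM MnCl2, 10 mM β-mercaptoethanol, 0.2% Triton-X100, pH 8.0.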

[6] = target: Human immunodeficiency virus type 1 integrase (Human immunodeficiency virus 1) (UniProt Q7ZJM1); assay: Inhibition of recombinant HIV1 integrase 3'-processing activity at 200 uM using 5'-end [32P]-labeled oligonucleotide substrate after 60 mins by densitometric analysis relative to control
[7] = target: Human immunodeficiency virus type 1 integrase (Human immunodeficiency virus 1) (UniProt Q7ZJM1); assay: Inhibition of recombinant HIV1 integrase strand transfer activity at 200 uM using 5'-end [32P]-labeled oligonucleotide substrate after 60 mins by densitometric analysis relative to control
[8] = target: Carbonic anhydrase 2 (Homo sapiens) (UniProt P00918); assay: Inhibition of human carbonic anhydrase 2 at 200 uM using p-nitrophenyl acetate as substrate preincubated for 15 mins followed by substrate addition and measured every 1 min for 20 mins
How it was run: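 Single-point screen at 200 μM, percent inhibition relative to positive and negative controls, following literature protocols.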

[9] = target: 72 kDa type IV collagenase (Homo sapiens) (UniProt P08253); assay: Inhibition of recombinant human MMP2 at 200 uM using Mca-Pro-Leu-Gly-Leu-Dpa-Ala-Arg-NH2.AcOH as substrate preincubated for 30 mins followed by substrate addition and measured every min for 20 mins by fluorescence assay
[10] = target: Lactoylglutathione lyase (Homo sapiens) (UniProt Q04760); assay: Inhibition of human glyoxalase 1 at 200 uM relative to control
[11] = target: T2, Protein deacetylase HDAC6 (Homo sapiens) (UniProt Q9UBN7); assay: Inhibition of N-terminal GST-tagged recombinant full length human HDAC6 expressed in baculovirus infected Sf9 insect cells at 200 uM using HDAC substrate 3 after 30 mins by fluorescence assay relative to control
T2 sequence (whole entry): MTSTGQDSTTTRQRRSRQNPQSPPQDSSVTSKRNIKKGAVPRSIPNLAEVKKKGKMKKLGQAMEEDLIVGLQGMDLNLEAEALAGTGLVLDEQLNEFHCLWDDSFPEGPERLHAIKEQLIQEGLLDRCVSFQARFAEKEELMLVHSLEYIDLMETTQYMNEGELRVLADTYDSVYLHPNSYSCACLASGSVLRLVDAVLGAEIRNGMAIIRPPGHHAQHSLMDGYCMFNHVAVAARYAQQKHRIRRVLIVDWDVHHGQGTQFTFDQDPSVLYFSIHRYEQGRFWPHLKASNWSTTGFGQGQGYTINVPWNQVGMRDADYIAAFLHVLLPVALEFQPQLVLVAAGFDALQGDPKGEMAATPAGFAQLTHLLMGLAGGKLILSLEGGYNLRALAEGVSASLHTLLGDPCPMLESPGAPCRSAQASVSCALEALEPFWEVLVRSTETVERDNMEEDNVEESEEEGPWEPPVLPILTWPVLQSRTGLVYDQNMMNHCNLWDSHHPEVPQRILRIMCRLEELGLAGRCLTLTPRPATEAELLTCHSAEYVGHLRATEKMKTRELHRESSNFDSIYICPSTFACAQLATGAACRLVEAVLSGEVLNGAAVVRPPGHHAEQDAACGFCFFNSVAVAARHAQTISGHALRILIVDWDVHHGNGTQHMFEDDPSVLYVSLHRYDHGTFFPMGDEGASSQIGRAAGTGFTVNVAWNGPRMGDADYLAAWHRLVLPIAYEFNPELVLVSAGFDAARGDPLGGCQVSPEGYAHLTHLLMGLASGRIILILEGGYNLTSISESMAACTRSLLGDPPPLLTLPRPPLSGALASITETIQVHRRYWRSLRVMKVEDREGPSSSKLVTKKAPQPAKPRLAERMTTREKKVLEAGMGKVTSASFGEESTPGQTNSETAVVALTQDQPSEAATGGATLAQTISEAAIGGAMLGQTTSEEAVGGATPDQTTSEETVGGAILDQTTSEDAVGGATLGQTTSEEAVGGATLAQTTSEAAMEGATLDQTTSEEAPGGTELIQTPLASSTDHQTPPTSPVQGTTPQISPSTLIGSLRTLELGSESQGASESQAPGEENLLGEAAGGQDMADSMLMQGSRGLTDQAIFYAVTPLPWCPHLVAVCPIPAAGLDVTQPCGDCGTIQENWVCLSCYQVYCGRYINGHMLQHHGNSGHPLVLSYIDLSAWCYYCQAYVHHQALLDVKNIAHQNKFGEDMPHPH

Chain of Human immunodeficiency virus type 1 integrase (Human immunodeficiency virus 1) (Q7ZJM1 as listed by the source): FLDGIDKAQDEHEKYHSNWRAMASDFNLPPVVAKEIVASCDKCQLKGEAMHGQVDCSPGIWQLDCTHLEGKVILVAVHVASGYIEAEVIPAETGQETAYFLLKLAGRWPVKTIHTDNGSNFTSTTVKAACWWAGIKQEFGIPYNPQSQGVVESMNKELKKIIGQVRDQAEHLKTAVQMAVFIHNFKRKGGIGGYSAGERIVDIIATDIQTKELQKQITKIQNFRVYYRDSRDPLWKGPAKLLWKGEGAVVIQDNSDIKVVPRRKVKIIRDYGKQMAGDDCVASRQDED
Chain of 72 kDa type IV collagenase (Homo sapiens) (P08253 110-660 limits assumed): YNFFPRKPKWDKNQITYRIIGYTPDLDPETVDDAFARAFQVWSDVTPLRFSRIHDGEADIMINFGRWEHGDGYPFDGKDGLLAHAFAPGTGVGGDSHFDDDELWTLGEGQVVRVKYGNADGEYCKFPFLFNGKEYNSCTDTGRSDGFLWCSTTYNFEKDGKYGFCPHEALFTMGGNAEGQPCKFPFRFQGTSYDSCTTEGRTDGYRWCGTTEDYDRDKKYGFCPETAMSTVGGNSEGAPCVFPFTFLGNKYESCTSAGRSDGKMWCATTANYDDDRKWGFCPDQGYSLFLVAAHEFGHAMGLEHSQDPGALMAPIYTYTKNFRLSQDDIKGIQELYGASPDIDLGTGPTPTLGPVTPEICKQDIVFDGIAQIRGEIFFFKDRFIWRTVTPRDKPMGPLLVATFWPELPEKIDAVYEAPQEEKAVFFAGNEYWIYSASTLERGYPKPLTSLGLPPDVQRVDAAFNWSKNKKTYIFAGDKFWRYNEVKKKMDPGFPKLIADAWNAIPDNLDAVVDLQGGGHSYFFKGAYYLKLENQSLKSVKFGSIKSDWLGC
Chain of Lactoylglutathione lyase (Homo sapiens) (Q04760 2-184 limits assumed): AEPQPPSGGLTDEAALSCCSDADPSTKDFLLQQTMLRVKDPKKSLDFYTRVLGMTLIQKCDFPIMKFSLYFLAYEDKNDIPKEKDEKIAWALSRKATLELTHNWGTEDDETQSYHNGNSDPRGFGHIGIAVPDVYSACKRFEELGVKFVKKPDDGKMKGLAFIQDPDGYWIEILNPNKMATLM

Structure (SMILES): N/C(=N\O)c1[nH]ccc(=O)c1O
- inhibition [1]: 15%
- inhibition [2]: 83%
- inhibition [3]: 43%

Structure (SMILES): O=C(O)c1ccc2cccc(O)c2[n+]1[O-]
- inhibition [1]: 5%
- inhibition [2]: 16%
- inhibition [3]: 87%

Structure (SMILES): O=C(O)c1ccc2cccnc2c1O
- inhibition [1]: 67%
- inhibition [2]: 22%
- inhibition [3]: 10%

Structure (SMILES): O=C(O)c1cccc(O)c1O
- inhibition [1]: 15%
- inhibition [2]: 82%
- inhibition [3]: 15%

Structure (SMILES): Cc1cc(=O)c(O)c(C(N)=O)o1
- inhibition [1]: 30%
- inhibition [2]: 5%
- inhibition [3]: 8%

Structure (SMILES): Cc1cc(=O)c(O)c(-c2ncco2)o1
- inhibition [1]: 88%
- inhibition [2]: 0%
- inhibition [3]: 8%

Structure (SMILES): CNC(=O)c1oc(C)cc(=O)c1O
- inhibition [1]: 22%
- inhibition [2]: 8%
- inhibition [3]: 6%

Structure (SMILES): Cc1occ(O)c(=O)c1C(=O)O
- inhibition [1]: 21%
- inhibition [2]: 5%
- inhibition [3]: 15%

Structure (SMILES): O=c1c(O)ccccc1O
- inhibition [1]: 95%
- inhibition [2]: 92%
- inhibition [3]: 92%

Structure (SMILES): Cc1cc(C(=O)O)c(O)c(=O)[nH]1
- inhibition [1]: 44%
- inhibition [2]: 8%
- inhibition [3]: 9%

Structure (SMILES): Cc1cc(=O)c(O)c(C(=O)O)[nH]1
- inhibition [1]: 97%
- inhibition [2]: 24%
- inhibition [3]: 6%
- inhibition [4]: Active

Structure (SMILES): Cc1cc(=O)c(O)c(C(=O)O)n1C
- inhibition [1]: 21%
- inhibition [2]: 2%
- inhibition [3]: 1%

Structure (SMILES): Nc1cccc(C(=O)O)c1O
- inhibition [1]: 0%
- inhibition [2]: 11%
- inhibition [3]: 7%

Structure (SMILES): Cc1cc(=S)c(O)c(C(=O)O)o1
- inhibition [1]: 46%
- inhibition [2]: 9%
- inhibition [3]: 84%

Structure (SMILES): Cc1nc(C(=O)O)c(O)c(=O)[nH]1
- inhibition [1]: 28%
- inhibition [2]: 0%
- inhibition [3]: 3%

Structure (SMILES): Oc1cccc(O)c1O [PYROGALLOL]
- IC50 [5]: 1700 nM
- pIC50 [5]: 5.8
- inhibition [1]: 21%
- inhibition [2]: 49%
- inhibition [3]: 63%

Structure (SMILES): Cc1cc(=O)c(O)c(C(=O)O)o1
- inhibition [1]: 96%
- inhibition [2]: 8%
- inhibition [3]: 12 to 13%
- inhibition [6]: inactive
- inhibition [7]: 37%
- inhibition [8]: inactive
- inhibition [9]: 11%
- inhibition [10]: 11%
- inhibition [11]: inactive
- inhibition [4]: Active

Structure (SMILES): O=C(O)c1cccc(=O)n1O
- inhibition [1]: 9%
- inhibition [2]: 2%
- inhibition [3]: 25%

Structure (SMILES): CNC(=O)c1cc(C)[nH]c(=O)c1O
- inhibition [1]: 7%
- inhibition [2]: 5%
- inhibition [3]: 8%

Structure (SMILES): Cc1cc(=O)c(O)c(C(=O)O)n1O
- inhibition [1]: 81%
- inhibition [2]: 12%
- inhibition [3]: 22%

Structure (SMILES): O=c1cc[nH]c(-c2nnn[nH]2)c1O
- inhibition [1]: 96%
- inhibition [2]: 7%
- inhibition [3]: 99%

Structure (SMILES): Cc1nc(-c2[nH]ccc(=O)c2O)no1
- inhibition [1]: 30%
- inhibition [2]: 6%
- inhibition [3]: 3%

Structure (SMILES): O=C(O)c1occc(=O)c1O
- inhibition [1]: 94%
- inhibition [2]: 1%
- inhibition [3]: 4%

Structure (SMILES): O=C(O)c1cccc(C(=O)O)n1 [DIPICOLINIC ACID]
- IC50 [5]: > 500000 nM
- pIC50 [5]: < 3.3

Structure (SMILES): Cc1cc(O)c(=O)c(O)cc1C(=O)O
- inhibition [1]: 98%
- inhibition [2]: 32%
- inhibition [3]: 61%

Structure (SMILES): O=C1c2c(O)cccc2Cc2cccc(O)c21
- inhibition [1]: 18%
- inhibition [2]: 41%
- inhibition [3]: 6%
